The text below walks through data of ChEMBL document CHEMBL1148462, “A novel class of phosphonate nucleosides. 9-[(1-phosphonomethoxycyclopropyl)methyl]guanine as a potent and selective anti-HBV agent” (J Med Chem, 2004).

Data set [1] relates to HepG2. Description: Cytotoxic activity in HepG2 2.2.15 cell line. Type of data set: functional. To be noted: Homo sapiens.
Data set [2] relates to HepG2. Kind of data set: (§1) Compound tested for anti-HBV (hepatitis B virus) activity in HepG2 2.2.15 cell line. Type of data set: functional, cell-based. To be noted: Homo sapiens. In a few lines: (§2)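 HBV-producing HepG2 2.2.15 cells cultured in DMEM/10% FBS with 400 μg/mL G418, seeded at 1.5 × 10⁴ cells/well and grown 2 days to 80–90% confluence. Medium then switched to 2% FBS. Compounds at 0–100 μM (fivefold steps) added every other day for 9 days. Day-10 supernatant boiled, serially diluted and HBV DNA quantified by TaqMan real-time PCR (40 cycles) to derive EC50.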

The test system of data set [3] is HepG2. Described as §1. The format is functional. Particulars: Homo sapiens. A digest of the protocol:
as §2

The nature of data set [4]: Oral bioavailability in rat. To be noted: in vivo. The format is ADME, organism-based.
Data set [5] concerns Human immunodeficiency virus 1. Description: Concentration required for inhibition of replication of human immunodeficiency virus (HIV-1). Type of data set: functional.
For data set [6], the system named is Human alphaherpesvirus 1. Description: […] of herpes simplex virus (HSV-1).

Bounds are passed on as bounds.

As to `CCNc1nc(N)nc2c1ncn2CC1(OCP(=O)(O)O)CC1`, the CC50 in data set [1] was over 1000 µM. Besides, the EC50 in data set [2] is over 30 µM.
As for `CCOc1nc(N)nc2c1ncn2CC1(OCP(=O)(O)O)CC1`, in data set [1], the cytotoxic concentration (CC50) was over 1000 µM. Besides, it took 0.5 µM to reach a half-maximal effect in data set [2] (EC50). Besides, it took 3 µM to reach the 80% level in data set [3] (EC80).
`Nc1ncnc2c1ncn2CC1(OCP(=O)(O)O)CC1` returned a 50% cytotoxic concentration (CC50) in data set [1] of over 1000 µM. In addition, the concentration giving a half-maximal response (EC50) in data set [2] amounted to 8 µM.
For `Cc1cn(CC2(OCP(=O)(O)O)CC2)c(=O)[nH]c1=O`, in data set [1], the 50% cytotoxic concentration (CC50) was over 1000 µM. In addition, the half-maximal effective concentration (EC50) in data set [2] was over 30 µM.
In the case of `Nc1nc(Cl)c2ncn(CC3(OCP(=O)(O)O)CC3)c2n1`, the CC50 in data set [1] is over 1000 µM. For the same compound, the 50% effective concentration (EC50) in data set [2] was found to be 1.5 µM. Also, it took 7.5 µM to reach the 80% level in data set [3] (EC80).
On to `Cc1nc(N)nc2c1ncn2CC1(OCP(=O)(O)O)CC1`, for which the CC50 in data set [1] was over 1000 µM. In data set [2], this compound registered an EC50 of 8 µM.
`Nc1ncnc2c1ncn2CCOCP(=O)(O)O` [ADEFOVIR]: in data set [2], a half-maximal effect (EC50) was put at 2 µM. In addition, in data set [3], the EC80 was determined as 44 µM.
In the case of `Nc1ncc2ncn(CC3(OCP(=O)(O)O)CC3)c2n1` [BESIFOVIR], in data set [4], the bioavailability was over 5%. Moreover, the 50% cytotoxic concentration (CC50) in data set [1] was over 1000 µM. In addition, the response in data set [2] was half-maximal at 4 µM (EC50).
On to `Nc1nc(O)c2ncn(CC3(OCP(=O)(O)O)CC3)c2n1` [LB80317], for which the Inhibition in data set [5] and in data set [6] was over 30 µM throughout. Further, the CC50 in data set [1] was over 1000 µM. For the same compound, in data set [2], the EC50 worked out at 0.5 µM. This compound displayed an EC80 in data set [3] of 2.3 µM.

Broadly, the CC50 is the concentration that lowers cell viability or growth by half. In general, EC50 refers to the concentration at which the effect is half-maximal. A low value points to greater potency. By EC80 is commonly meant the concentration needed for an effect of 80%. In general, bioavailability refers to dose-corrected exposure relative to a reference, in per cent. The low end stands for little systemic uptake, the high end for much systemic uptake.
